Among the data in the array DNA melting data of Ke et al. (doi:10.1101/2024.01.08.574731) are Tm and folding enthalpy values, retold here.

The nature of data set [1]: melting temperature; fluorescence melt of hairpins on a sequencing array, two-state fit, raised by 9.35 °C to match UV melts. The conditions noted are these: sodium 0.088 M. The gist of the method:
(§1)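 In 50 mM Na-HEPES pH 8.0 containing 25 mM NaCl, hairpins from the library on a sequenced MiSeq flow cell were imaged for Cy3 fluorescence at 2.5 °C steps up to 60 °C, with Cy3 and quencher oligos annealed. After normalisation to pre-quench Cy3 and to control constructs, two-state fits with bootstrapping gave melting temperature and folding enthalpy. Four replicates were combined by inverse-variance weighting, and fitted temperatures were shifted up by 9.35 °C to match UV melts.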

Data set [2] in a line: folding enthalpy; higher = less favourable; fluorescence melt of hairpins on a sequencing array, two-state fit. The conditions noted are these: sodium 0.088 M. The gist of the method: as §1

For the sequence GCTTTTGGAAACAAGAGC (((.(((....))).))), in data set [1], the Tm turned out to be 41 °C. The folding enthalpy in data set [2] was -20 kcal/mol.

For GATCACTGGTGTGATC ((((((....)))))), the Tm in data set [1] came to 58 °C. Moreover, the folding enthalpy in data set [2] was -36.7 kcal/mol.

With GCGCTCGAAAGAGGTCGC ((((((....)))..))), the Tm in data set [1] amounted to 47.9 °C. The folding enthalpy in data set [2] is -25.2 kcal/mol.

With GTGAACGAAAGTTTACAC ((((((....)))..))), the Tm in data set [1] came out at 39.6 °C. Further, the folding enthalpy in data set [2] was -18.6 kcal/mol.

With GTGCACCGAAAGGTCCAC (((.(((....))).))), the Tm in data set [1] amounted to 45.2 °C. The folding enthalpy in data set [2] was -27.3 kcal/mol.

In the case of GGCCGTCGAAAGACCGCC (((.(((....))).))), the Tm in data set [1] was 53 °C. In data set [2], the folding enthalpy was -42.5 kcal/mol.

For the sequence GCCACTCGAAAGAGAGGC (((.(((....))).))), in data set [1], the Tm amounted to 60 °C. Also, in data set [2], the folding enthalpy was -39.1 kcal/mol.

As to GATCGGTAATCCGATC ((((((....)))))), the Tm in data set [1] is 57.3 °C. Besides, the folding enthalpy in data set [2] is -40.8 kcal/mol.

With GCCCACGGAAACGCGGAC (.((.((....)).)).), in data set [1], the Tm is 32.8 °C. For the same sequence, the folding enthalpy in data set [2] is -18.4 kcal/mol.

Turning to GCTTGCGGAAACGTAGGC ((.(.((....)).).)), the Tm in data set [1] turned out to be 38.6 °C. The folding enthalpy in data set [2] is -11.7 kcal/mol.

For GATCGCCGGGCGATC ((((((...)))))), the Tm in data set [1] was determined as 67.8 °C. The folding enthalpy in data set [2] is -31.1 kcal/mol.

On to GATCTGTTCTCAGATC ((((((....)))))), for which the Tm in data set [1] came to 51.5 °C. The folding enthalpy in data set [2] was -41.3 kcal/mol.

With GTCGAATCGAAAGATGAC (((..(((....)))))), in data set [1], the Tm was found to be 32.6 °C. Moreover, the folding enthalpy in data set [2] is -19.9 kcal/mol.

Regarding GATCCGGTCGCGGATC ((((((....)))))), in data set [1], the Tm was 60.2 °C. In addition, the folding enthalpy in data set [2] was -36.7 kcal/mol.

Consider GATCATTACCATGATC ((((((....)))))), for which the Tm in data set [1] is 46.8 °C. Further, the folding enthalpy in data set [2] was -35.3 kcal/mol.

GTGTTCGAAAGAACGCAC ((((((....)))..))): in data set [1], the Tm turned out to be 48.4 °C. Also, in data set [2], the folding enthalpy is -12.4 kcal/mol.

With CGCGTGCGGAAACGCGCG (((..(((....)))))), in data set [1], the Tm stood at 66.1 °C. Besides, in data set [2], the folding enthalpy is -12.4 kcal/mol.

On to GATCTTTTTCAAGATC ((((((....)))))), for which, in data set [1], the Tm stood at 42.3 °C. Also, the folding enthalpy in data set [2] is -33.6 kcal/mol.

Regarding GTGTGAGGAAACTCATGC (..((((....))))..), the Tm in data set [1] came to 36.8 °C. In addition, in data set [2], the folding enthalpy is -23.5 kcal/mol.

Take GCCTCTGAAAAGAGGC ((((((....)))))): the Tm in data set [1] stood at 68.9 °C. In addition, the folding enthalpy in data set [2] is -37.8 kcal/mol.

As to GCCCATGGAAACACGGGC ((((.((....)).)))), the Tm in data set [1] turned out to be 49.4 °C. Further, in data set [2], the folding enthalpy was -43 kcal/mol.

For the sequence GATCGAATTGTCGATC ((((((....)))))), the Tm in data set [1] was determined as 50 °C. Also, in data set [2], the folding enthalpy is -41.9 kcal/mol.

For the sequence GACGCTGCGAAAGCAGTC (((..(((....)))))), the Tm in data set [1] stood at 37.2 °C. Moreover, the folding enthalpy in data set [2] is -8.26 kcal/mol.

GATCGCCGGCGCGATC ((((((....)))))): the Tm in data set [1] is 61.1 °C. Besides, in data set [2], the folding enthalpy is -34.1 kcal/mol.

For GATCGATAGATCGATC ((((((....)))))), the Tm in data set [1] was found to be 61.1 °C. Also, in data set [2], the folding enthalpy was -18.9 kcal/mol.

On to GTGAATGGAAACATCCAC (((.(((....))).))), for which the Tm in data set [1] stood at 34.6 °C. In addition, the folding enthalpy in data set [2] is -24.1 kcal/mol.

In the case of GAATAAGAAATTATTC ((((((....)))))), in data set [1], the Tm stood at 31.9 °C. In addition, in data set [2], the folding enthalpy was -10.4 kcal/mol.

Regarding GATCACTCTGGTGATC ((((((....)))))), the Tm in data set [1] amounted to 58.8 °C. For the same sequence, in data set [2], the folding enthalpy is -39.8 kcal/mol.

Turning to GGTCTCGAAAGAGTTACC ((((((....)))..))), the Tm in data set [1] worked out at 32.3 °C. In addition, the folding enthalpy in data set [2] was -17.3 kcal/mol.

As to GCCTAGCGAAAGCGCGGC (((..((....))..))), the Tm in data set [1] was 61.9 °C. Further, the folding enthalpy in data set [2] is -18.5 kcal/mol.

On to GATCGTGAGGACGATC ((((((....)))))), for which the Tm in data set [1] is 53.5 °C. The folding enthalpy in data set [2] was -34.1 kcal/mol.

On to GATCTCCACTGAGATC ((((((....)))))), for which the Tm in data set [1] amounted to 51.7 °C. The folding enthalpy in data set [2] was -40.7 kcal/mol.

For GAAAACGAAAGTTTCTTC ((((((....)))..))), the Tm in data set [1] amounted to 46.6 °C. Also, the folding enthalpy in data set [2] was -35 kcal/mol.

As for GCACAGCGAAAGCCATGC (((..((....))..))), the Tm in data set [1] was 38 °C. In addition, in data set [2], the folding enthalpy was -11.9 kcal/mol.

For GATCACATGGGTGATC ((((((....)))))), in data set [1], the Tm is 56.4 °C. The folding enthalpy in data set [2] is -45.1 kcal/mol.

As for GATCATTCTAATGATC ((((((....)))))), the Tm in data set [1] came to 49.4 °C. Besides, the folding enthalpy in data set [2] is -31.9 kcal/mol.

On to GATGGAGGAAACTCCACC (.(((((....))))).), for which the Tm in data set [1] stood at 34.1 °C. For the same sequence, in data set [2], the folding enthalpy is -16.3 kcal/mol.
